We go through three molecules from paper PMC12215967 (Scientific Reports, 2025).

“Also recorded” adds a separate entry of the source.

Data set [1] is described as follows: proton relaxivity measurement. It counts as physicochemical. As to conditions: 128 MHz, 298 K.
For data set [2], the system named is HT-1080 transplanted tumors (CD13 positive expression). The data set can be described thus: T1WI MRI of HT-1080 tumor-bearing mice, T/NT ratio. It is filed as in vivo, human fibrosarcoma in BALB/c nude mice.
In data set [3] the test system is HT-29 transplanted tumors (CD13 negative expression). The experiment in a line: T1WI MRI of HT-29 tumor-bearing mice, T/NT ratio. It counts as in vivo, human colorectal adenocarcinoma in BALB/c nude mice.
The next data set has as its target CD13 receptor (Homo sapiens, UniProt P15144). The data set can be described thus: competitive cell binding assay. As to conditions: HT-1080 cells, 0.01 to 60.00 µM.
Data set [4] deals with HT-1080 transplanted tumors. The data set can be described thus: tumor size on transverse MRI, HT-1080. It is filed as in vivo, human fibrosarcoma in BALB/c nude mice. A digest of the protocol:
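8-week BALB/c nude mice (~25 g, SPF) bore right-axillary HT-1080 xenografts from 5 × 10^6 cells. At ~1 cm, mice got Gd-labeled probe (200 µg i.p.) and 3.0T T1WI MRI with a small-animal coil (TR 200 ms, TE 2.46 ms, 3 mm slices). Test compound was then given at 0.5 mg/kg/day i.p. for 7 days, with repeat MRI on day 8. Groups were compared by one-way ANOVA.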

Data set [5] has as its system HT-29 transplanted tumors. The data set can be described thus: tumor size on transverse MRI, HT-29. It counts as in vivo, human colorectal adenocarcinoma in BALB/c nude mice.
The test system of another data set is APN/CD13. The experiment in a line: immunohistochemistry of APN/CD13 expression in HT-1080 transplanted tumors. It counts as in vivo, human fibrosarcoma in BALB/c nude mice. As to conditions: ubenimex 0.5 mg/kg/day i.p., one week / 7 days. The method, boiled down:
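HT-1080 cells, grown in DMEM with 10% FBS at 37 °C and 5% CO2, were inoculated at 5 × 10^6 cells into the right axilla of 8-week BALB/c nude mice. Tumors reached about 1 cm. Test compound was given at 0.5 mg/kg/day i.p. for 7 days. After the day-8 MRI, tumors were harvested, formaldehyde-fixed for 48 h, paraffin-embedded, cut at 5 μm and immunostained for APN/CD13.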

Chain of CD13 receptor (P15144 whole entry): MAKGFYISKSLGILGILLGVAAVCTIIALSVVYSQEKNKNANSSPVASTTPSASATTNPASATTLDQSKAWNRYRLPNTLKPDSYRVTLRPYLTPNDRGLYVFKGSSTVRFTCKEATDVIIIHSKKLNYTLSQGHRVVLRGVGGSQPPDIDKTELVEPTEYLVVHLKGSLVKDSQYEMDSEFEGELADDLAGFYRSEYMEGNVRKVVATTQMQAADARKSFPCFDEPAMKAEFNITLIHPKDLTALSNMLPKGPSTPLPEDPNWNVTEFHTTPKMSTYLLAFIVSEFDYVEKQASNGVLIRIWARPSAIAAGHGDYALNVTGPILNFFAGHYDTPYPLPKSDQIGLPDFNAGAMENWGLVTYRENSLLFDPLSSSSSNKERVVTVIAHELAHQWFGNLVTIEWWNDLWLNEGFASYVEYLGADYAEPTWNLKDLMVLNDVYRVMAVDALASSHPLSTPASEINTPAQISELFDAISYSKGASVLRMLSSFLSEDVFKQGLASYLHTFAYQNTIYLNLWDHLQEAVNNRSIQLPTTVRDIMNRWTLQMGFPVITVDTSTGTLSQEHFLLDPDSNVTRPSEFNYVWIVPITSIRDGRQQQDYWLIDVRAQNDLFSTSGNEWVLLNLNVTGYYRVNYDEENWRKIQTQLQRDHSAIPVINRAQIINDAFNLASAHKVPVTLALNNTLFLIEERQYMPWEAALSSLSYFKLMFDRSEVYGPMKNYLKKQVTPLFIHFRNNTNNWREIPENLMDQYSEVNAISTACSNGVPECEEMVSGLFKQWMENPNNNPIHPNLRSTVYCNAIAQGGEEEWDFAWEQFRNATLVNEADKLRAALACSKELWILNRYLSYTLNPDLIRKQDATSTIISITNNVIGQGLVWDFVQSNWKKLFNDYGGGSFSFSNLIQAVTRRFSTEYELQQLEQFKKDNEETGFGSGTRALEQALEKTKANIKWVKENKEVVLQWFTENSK

Take `O=C([O-])CN1CCN(CC(=O)[O-])CCN(CC(=O)O)CCN(CC(=O)[O-])CC1.[Gd+3]` [Gd-DOTA]: the “proton relaxivity R1” value in data set [1] stood at 4.0 mM^− 1S^− 1. The “T/NT of HT-1080 xenografts (treated or untreated) compared with HT-29 xenografts” value in data set [2] (Gd-DOTA, 1 h post-injection) is “no significant difference in T/NT values”. The “tumor signal intensity on T1WI” value in data set [2] (HT-1080 xenograft, intraperitoneal injection, before treatment) is “high signal intensity”; in data set [3] (HT-29 xenograft, intraperitoneal injection, before treatment) it was “high signal intensity”. The “time of peak T/NT value post-injection” value was found to be 1 h in data set [2] (HT-1080 xenografts, i.p. injection, T/NT value-time curve) and 1 h in data set [3] (HT-29 xenografts, i.p. injection, T/NT value-time curve).
With DOTA-G3CNGRC, the “inhibition of 99mTc-DOTA-G3CNGRC binding to the CD13 receptor” value on CD13 receptor was “inhibited by DOTA-G3CNGRC in a dose-dependent manner”.
In the case of `CC(C)C[C@H](NC(=O)[C@@H](O)[C@H](N)Cc1ccccc1)C(=O)O` [ubenimex], the “change in T/NT ratio after treatment” value in data set [2] (ubenimex 0.5 mg/kg/day i.p., 7 days, MRI on the 8th day) is reported as “decreased significantly”. The “change of tumor size (sum of long and short diameters)” value in data set [4] (7 days of ubenimex treatment) is reported as “not changing significantly”. The “sum of the long and short diameters of the tumor, before treatment” value in data set [4] (HT-1080, n = 5, before ubenimex, P = 0.39 before vs after) is on record as 3.1 ± 0.1 cm. The “sum of the long and short diameters of the tumor, after one week” value in data set [5] (HT-29, after one week, P = 0.001 vs before) amounted to 3.5 ± 0.2 cm. Further, the “sum of the long and short diameters of the tumor, before” value in data set [5] (HT-29, before, P = 0.001 vs after one week) is reported as 2.9 ± 0.1 cm. The “expression of APN/CD13 in HT-1080 grafts after treatment” value in the data set with APN/CD13 is “decreased significantly; also recorded: markedly reduced”.
